ASAP1 GAP inh: blocks human ASAP1-stimulated Arf1 GTP hydrolysis; GDP FP detection; inhibition, % at 16.5 µM; actives 0.19% (n = 360,000); in the data active means inhibition above about 25%;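 further: 0% = vehicle with enzyme and substrate and 100% = no enzyme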
Rev-erbA mod: modulates human Rev-erb alpha binding to DNA. Rev-erbα–FITC-DNA binding, fluorescence polarization, 90 min. activity, % at 10 µM. P20393. actives 0.79% (n = 370,000);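 active means activity above about 14%, limit read from the data; passing the limit was not always enough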;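 further: 0% = DMSO wells with 35 nM protein and 100% = DMSO wells with 750 nM protein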
sPLA2-III inh: Blocks human group III sPLA2 activity; QFRET BODIPY PC-A2 liposome hydrolysis, fluorescence; inhibition, % at 12.2 µM; actives 0.56% (n = 370,000);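 active means inhibition above mean plus 3 SD of compounds lying within the high and low control bounds, cut at about 19% in these data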;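 further: 0% = median of test compound wells and 100% = no enzyme DMSO wells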
Target sequence (Q9NZ20 whole entry, looked up): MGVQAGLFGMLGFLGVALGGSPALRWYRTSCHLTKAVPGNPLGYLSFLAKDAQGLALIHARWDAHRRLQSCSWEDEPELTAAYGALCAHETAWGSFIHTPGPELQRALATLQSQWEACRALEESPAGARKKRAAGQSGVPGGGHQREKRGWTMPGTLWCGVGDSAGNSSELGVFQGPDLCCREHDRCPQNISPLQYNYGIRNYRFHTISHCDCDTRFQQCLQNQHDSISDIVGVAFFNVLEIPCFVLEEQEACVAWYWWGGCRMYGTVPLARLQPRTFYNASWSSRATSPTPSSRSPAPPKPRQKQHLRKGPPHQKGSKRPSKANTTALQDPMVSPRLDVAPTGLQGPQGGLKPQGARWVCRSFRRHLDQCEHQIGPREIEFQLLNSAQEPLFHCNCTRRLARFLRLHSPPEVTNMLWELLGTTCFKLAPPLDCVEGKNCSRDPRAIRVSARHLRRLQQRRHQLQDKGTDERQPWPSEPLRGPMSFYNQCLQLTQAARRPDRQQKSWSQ
ARFGAP1 inh: inhibits rat ARF GTPase activating protein 1. inhibition, % at 16.5 µM. AID 651572. actives 0.26% (n = 360,000). Arfgap1-stimulated ARF1 GTP hydrolysis, GDP FP detection. Q62848;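 active means inhibition above a per-plate limit, mean inhibition of low control wells plus 3 SD, cut at about 25% in these data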;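 further: 0% = DMSO wells with enzyme and 100% = wells lacking Arfgap1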
Target sequence (Q62848 1-136 limits assumed): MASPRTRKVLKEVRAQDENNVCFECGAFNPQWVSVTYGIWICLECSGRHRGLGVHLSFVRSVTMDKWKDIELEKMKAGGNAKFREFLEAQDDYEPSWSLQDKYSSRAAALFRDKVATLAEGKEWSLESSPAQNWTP
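Material: truncated rat Arfgap1 GAP domain; Incubation: compound-enzyme preincubation 20 min, reaction 120 min, detection 60 min, 25 °C; Read-out: percent inhibition of Arfgap1-stimulated GTP hydrolysis; Technique: FP, GDP Alexa 633 tracer displaced from anti-GDP antibody, 620/688 nm; Controls: No-Arfgap1 wells (100%) versus DMSO full-reaction wells (0%); Replication: single well per compound.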
MsrA inh: inhibits bovine methionine sulfoxide reductase A | actives 0.75% (n = 360,000) | purified bovine MsrA, absorbance read-out | inhibition, % at 15.5 µM;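 further: 0% = vehicle wells with enzyme and 100% = reference inhibitor wells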
MsrA act: bovine methionine sulfoxide reductase A activation; AID 602163; purified bovine MsrA, absorbance read-out; actives 0.3% (n = 360,000); activation, % at 10.6 µM; in the data active means activation above about 7.5%;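 further: 0% = vehicle and 100% = reference activator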
MsrA conf: confirmation of bovine MsrA inhibitors; shares compounds with MsrA inh; purified bovine MsrA, absorbance read-out; inhibition, % at 15.5 µM; actives 41% (n = 2,300);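 further: coupled to thioredoxin reductase with NADPH and selenocystamine and DMSO as substrate; 0% = vehicle only and 100% = full effect of reference inhibitor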
The depositor's hits bear a star; · = no result shown. Compounds with a hit are over-represented: about 2.7% of the library has one in this group of screens. Unless noted, no stated cut-off is given here; in the data, active means inhibition above about 4.5%; inactive means the rest.

SMILES	ASAP1 GAP inh	Rev-erbA mod	sPLA2-III inh	ARFGAP1 inh	MsrA inh	MsrA act	MsrA conf
C[C@H](O)[C@@H]1CN2CCc3c([nH]c4ccccc34)[C@@H]2C[C@@H]1N(C)Cc1cc(Cl)cc(Cl)c1	-2	6	-10	7	-1	4	·
CCOC(=O)c1c(C)nc2sc3c(=O)n(-c4ccc(C(C)=O)cc4)nnc3c2c1-c1ccc(OC)cc1	-8	-5	2	0	0	-3	·
O=C(N/N=C/c1ccc[nH]1)c1c[nH]c2ccccc12	-13	1	5	2	5.8*	-12	4
COc1ccc(O)c(/C=N/Nc2nc3ccccc3[nH]2)c1	7	0	10	-1	5.8*	-2	4
COc1cccc(/C=N/NC(=O)c2cc3c(OC)c(OC)ccc3[nH]2)c1OC	-7	-1	-8	17	6.3*	-6	4.6*
Cc1ccc2nc(N3CCN(C)CC3)c(C#N)cc2c1	11	-2	-6	-2	0	1	·
O=C(NNC(=S)Nc1cccc(C(F)(F)F)c1)c1ccncc1	1	-4	19	3	4.8*	-2	1
O=C(O)c1ccc(S(=O)(=O)/N=C2\C=C(Nc3ccccc3F)C(=O)c3ccccc32)cc1	-2	-5	-2	-9	46*	-2	47*
O=C(Nc1ccc(OC(=O)c2ccccc2)c(-c2nc3ccccc3s2)c1)c1ccccc1	6	18	0	-7	0	-2	·
CN(Cc1cn(CC2CCCCC2)nn1)S(=O)(=O)c1ccccc1Br	·	8	-2	·	·	·	·
COc1cc(NC(=O)C2CCN(c3nnc(-n4cccc4)s3)CC2)cc(OC)c1	·	4	-24	·	·	·	·
COc1ccccc1C(=O)N/C(=C\c1cn(C)c2ccccc12)C(=O)NCCCN1CCOCC1	8	7	4	3	5.3*	-6	4
Cc1ccc(/C=N/NC(=O)c2nnn(-c3nonc3N)c2-c2ccc3c(c2)OCO3)s1	1	4	-24	5	5.0*	-5	4.6*
CCOC(=O)c1sc2nc(C)nc(Nc3ccccc3)c2c1C	-15	-1	2	0	0	-2	·
Cc1cccc(C(=O)Nc2cc(Cl)ccc2-n2cncn2)c1[N+](=O)[O-]	0	3	8	-2	7.3*	-5	4.8*
CC(C)(c1ccccc1)c1ccc(OCCCN2CCNCC2)cc1	9	-2	10	12	-1	0	·
Cc1cccc(-c2nnc(NC(=O)c3ccco3)s2)c1	-4	-11	7	6	4.8*	-4	2
CCN(CC)c1ccc(/C=C(\C#N)C(N)=O)cc1	18	9	-4	17	-1	-9	·
CCOC(=O)/C(C#N)=C/Nc1ccccc1OC(F)(F)F	3	4	0	-2	11*	0	7.1*
CCOC(=O)N1CCN(CC(=O)c2ccc(O)c(C)c2O)CC1	-5	2	0	4	2	-3	·
C=CCN1C(=O)[C@@H](CC(=O)NCc2cccs2)[C@]2(C(=O)OC)CCCCC=C12	·	-4	9	·	·	·	·
Cc1nn(Cc2ccc(Cl)cc2)c(=O)n1N(C)c1ncc(C(F)(F)F)cc1Cl	3	2	-5	7	15*	-3	13*
Cc1cc2cc(CN(Cc3ccco3)C(=O)NCc3ccccc3)c(=O)[nH]c2cc1C	5	1	-5	-6	0	-2	·
CC1CCN(c2ccc(C(=O)O)cc2NS(=O)(=O)c2ccc(C(C)(C)C)cc2)CC1	·	-2	-37	·	·	·	·
CCOC(=O)N1C(=O)C[C@](Sc2ccc(OC)cc2)(C(=O)N2CCN(c3ncccn3)CC2)[C@H]1c1ccc(OC)cc1	·	1	-3	·	·	·	·
SMILES	ASAP1 GAP inh	Rev-erbA mod	sPLA2-III inh	ARFGAP1 inh	MsrA inh	MsrA act	MsrA conf
O=S1(=O)C=CCN1Cc1cn(Cc2ccccc2)nn1	·	-7	-2	·	·	·	·
Cc1cc(=O)oc2cc(OCC(=O)NCC3CCC(C(=O)O)CC3)ccc12 (centres undefined)	-6	-8	2	2	1	-1	·
Cc1cccc(-c2cccc3c4c([nH]c23)[C@@H]2C[C@H](N(C)C(=O)c3ccco3)[C@H]([C@H](C)O)CN2CC4)c1	·	0	-3	·	·	·	·
CNC[C@@H]1OCc2ccccc2-c2ccccc2C(=O)N([C@H](C)CO)C[C@@H]1C	-1	-7	0	17	0	0	·
Cc1ccc(OCC(=O)N/N=C/C=C/c2ccco2)cc1	-9	2	-3	-4	4.7*	-11	2
CC(Sc1cnc2ccccc2n1)C(=O)O (centres undefined)	-6	8	-4	2	3	-3	·
O=C(/C=C\c1ccccc1)Nc1nccs1	-2	-6	2	11	1	-1	·
CCOC(=O)C1CCCN(C(=O)c2cnn3c(C(F)(F)F)cc(-c4ccccc4)nc23)C1 (centres undefined)	16	8	-1	15	5.3*	-2	3
Cc1ccc(S(=O)(=O)c2nnn3c2nc(N2CCOCC2)c2ccccc23)cc1C	14	2	3	6	0	-4	·
O=S(=O)(Nc1ccc2cn[nH]c2c1)c1cc(Br)ccc1Br	16	7	-36	9	6.2*	-3	3
COCc1c(C(=O)N/N=C/c2ccc(C)o2)nnn1-c1nonc1N	-6	-3	1	-3	6.6*	-1	5
O=C(Nc1cccc(C(=O)O)c1)/C(=C\c1ccc2c(c1)OCO2)NC(=O)c1ccccc1	-1	3	2	-11	5.5*	-6	3
CCCCCCCCN1C(=O)[C@@H](CC(=O)NCCC(C)C)C[C@@]2(C(=O)OC)C1=C[C@H](C(C)(C)C)O[C@@H]2C	-9	7	-2	3	-1	·	·
C=CCNc1nc(N)c(C(=O)Nc2cc(C)on2)s1	0	4	6	7	6.2*	-6	3
Fc1ccc(-c2n[nH]c(=S)n2Cc2ccccc2)cc1	·	·	·	·	·	-1	·
CC(COc1cc(F)cc(F)c1)CN1CCC(C(O)(c2ccccc2)c2ccccc2)CC1 (centres undefined)	·	-1	-13	·	·	·	·
Cn1c(=NC(=O)c2ccco2)sc2ccccc21	-9	-7	1	6	7.5*	-7	5.6*
Oc1ccc(/C=N/Nc2ncc(Br)cn2)c(O)c1	10	-1	-3	5	6.0*	-4	5.2*
COc1ccc(-c2cc(C(=O)NN=Cc3ccc(C)s3)[nH]n2)cc1	·	-5	-2	·	·	·	·
CC1Cc2nc(SCC(=O)Nc3ccc4c(c3)OCCO4)n(C)c(=O)c2S1 (centres undefined)	-5	-1	1	7	5.0*	-4	1
COc1cc(/C=N/NC(=O)[C@H](Cc2c[nH]c3ccccc23)NC(=O)OCC(C)C)cc([N+](=O)[O-])c1O	-2	-2	-44	-16	6.4*	-7	4
N/C(=N\N=C\c1ccc(O)cc1)c1nonc1N	5	2	2	4	6.4*	-2	4
CC(=O)Nc1ccc(C=NNc2ccc(S(=O)(=O)Nc3ccccc3C(=O)O)cc2[N+](=O)[O-])cc1	16	-5	-20	12	6.0*	-7	4.9*
